2 compounds from ChEMBL document CHEMBL2424551, “Synthesis, in vitro evaluation and molecular modelling of naphthalimide analogue as anticancer agents” (2013) can be followed below.

Common to all, as to format: functional
Test [1] deals with HT-29. The test is described as follows: Growth inhibition of human HT-29 cells at 10 uM after 48 hrs by SRB assay. Particulars: HT-29, 48 h, read-out: GI. In outline:
(§1)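 Cells grown in RPMI 1640 with 5% FBS and 2 mM L-glutamine, plated at 5000–40,000 cells/well by doubling time and preincubated 24 h (37 °C, 5% CO2); a time-zero plate is TCA-fixed. Single dose added, then 48 h incubation. Fixed with cold TCA, stained with 0.4% SRB, dye solubilized in 10 mM Tris base, absorbance at 515 nm; percent growth vs time-zero and untreated control.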
(In SRB staining, fixed cells bind dye roughly in proportion to their protein.)

For test [2], the system named is NCI-H226. Put plainly: Growth inhibition of human NCI-H226 cells at 10 uM after 48 hrs by SRB assay. The note with it: NCI-H226, 48 h, read-out: GI. In outline: as §1
Test [3] concerns SNB-75. The test is described as follows: Growth inhibition of human SNB75 cells at 10 uM after 48 hrs by SRB assay. The note with it: SNB-75, 48 h, read-out: GI. The gist of the method:
(§2)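 NCI 60-cell-line screen with a single 10 µM dose. Cells are grown in RPMI 1640 with 5% FBS and 2 mM L-glutamine, plated at 5000–40,000 cells/well according to doubling time, and preincubated 24 h at 37 °C, 5% CO2; time-zero plates are TCA-fixed at that point. Drug exposure is 48 h. Adherent cells are fixed with cold TCA, stained with 0.4% SRB in 1% acetic acid and read at 515 nm. Percent growth is calculated relative to time-zero and untreated controls and reported as GI%.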

The test system of test [4] is TK-10. The test is described as follows: Growth inhibition of human TK10 cells at 10 uM after 48 hrs by SRB assay. Particulars: TK-10, 48 h, read-out: GI. In outline: as §2
Test [5] is described as follows: Growth inhibition of human EKVX cells at 10 uM after 48 hrs by SRB assay. The note with it: read-out: GI. In outline:
as §1

For test [6], the system named is MDA-MB-231. The test is described as follows: Growth inhibition of human MDA-MB-231 cells at 10 uM after 48 hrs by SRB assay. Particulars: MDA-MB-231, 48 h, read-out: GI. In outline:
as §1

For test [7], the system named is SK-OV-3. Put plainly: Growth inhibition of human SKOV3 cells at 10 uM after 48 hrs by SRB assay. Particulars: SK-OV-3, 48 h, read-out: GI. The gist of the method: as §2
The subject of test [8] is MOLT-4. The test is described as follows: Growth inhibition of human MOLT4 cells at 10 uM after 48 hrs by SRB assay. Particulars: MOLT-4, 48 h, read-out: GI. The gist of the method:
as §1

Test [9] concerns UACC-257. The test is described as follows: Growth inhibition of human UACC257 cells at 10 uM after 48 hrs by SRB assay. The note with it: UACC-257, 48 h, read-out: GI. In outline: as §2
Test [10] deals with A549. Put plainly: Growth inhibition of human A549 cells at 10 uM after 48 hrs by SRB assay. Particulars: A549, 48 h, read-out: GI. In outline:
as §1

Test [11] concerns CCRF-CEM. The test is described as follows: Growth inhibition of human CCRF-CEM cells at 10 uM after 48 hrs by SRB assay. The note with it: read-out: GI. The gist of the method:
as §1

The test system of test [12] is MDA-MB-435. Put plainly: Growth inhibition of human MDA-MB-435 cells at 10 uM after 48 hrs by SRB assay. Particulars: MDA-MB-435, 48 h, read-out: GI. In outline: as §1
The subject of test [13] is HCT-116. Put plainly: Growth inhibition of human HCT116 cells at 10 uM after 48 hrs by SRB assay. The note with it: HCT-116, 48 h, read-out: GI. In outline:
as §1

Test [14] deals with T47D. The test is described as follows: Growth inhibition of human T47D cells at 10 uM after 48 hrs by SRB assay. Particulars: read-out: GI. In outline:
as §2

For test [15], the system named is HL-60(TB). Put plainly: Growth inhibition of human HL-60(TB) cells at 10 uM after 48 hrs by SRB assay. The note with it: HL-60, 48 h, read-out: GI. The gist of the method: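 Single-concentration pass across the 60-line panel in RPMI 1640 with 5% FBS. Cells preincubated 24 h, then exposed 48 h at 37 °C, 5% CO2. Read by SRB staining with absorbance at 515 nm. Percent growth is taken relative to time-zero and untreated controls and reported as percent growth inhibition (GI %).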

In test [16] the test system is OVCAR-8. The test is described as follows: Growth inhibition of human OVCAR8 cells at 10 uM after 48 hrs by SRB assay. The note with it: OVCAR-8, 48 h, read-out: GI. The gist of the method: as §1
In test [17] the test system is K562. The test is described as follows: Growth inhibition of human K562 cells at 10 uM after 48 hrs by SRB assay. The note with it: K562, 48 h, read-out: GI. In outline: as §1
Test [18] relates to OVCAR-3. The test is described as follows: Growth inhibition of human OVCAR3 cells at 10 uM after 48 hrs by SRB assay. The note with it: OVCAR-3, 48 h, read-out: GI. In outline:
as §1

Test [19] concerns COLO 205. The test is described as follows: Growth inhibition of human COLO205 cells at 10 uM after 48 hrs by SRB assay. Particulars: COLO 205, 48 h, read-out: GI. The gist of the method: as §1
The subject of test [20] is SW-620. The test is described as follows: Growth inhibition of human SW620 cells at 10 uM after 48 hrs by SRB assay. Particulars: SW-620, 48 h, read-out: GI. The gist of the method: as §2
Test [21] relates to KM12. The test is described as follows: Growth inhibition of human KM12 cells at 10 uM after 48 hrs by SRB assay. Particulars: KM12, 48 h, read-out: GI. In outline: as §1
Test [22] has as its system RPMI-8226. The test is described as follows: Growth inhibition of human RPMI8226 cells at 10 uM after 48 hrs by SRB assay. The note with it: RPMI-8226, 48 h, read-out: GI. In outline: as §1
Test [23] in a line: Growth inhibition of human HCC2998 cells at 10 uM after 48 hrs by SRB assay. The note with it: HCC 2998, 48 h, read-out: GI. The gist of the method: as §1

`O=c1c2cccc3c(N4CCCC4)ccc(c32)c2nc3ccccc3n12`: the inhibition of growth at 10 µM in test [1] is 22.2%; in [2] it was 44.7%; in test [3], 27%; in test [4] it was less than 20%; in [5], 24.1%; in [6] it was 22.9%. Also, the inhibition of growth at 10 µM in [7] is 20.9%; in [8] it was 97.4%; in test [9], less than 20%; in test [10], 67.4%; in test [11], 46.3%; in test [12], less than 20%. The inhibition of growth at 10 µM in [13] was 45.3%; in test [14] it was 27.9%; in test [15], 28%; in [16] it was 34%; in test [17], 24%; in test [18], less than 20%. Moreover, the inhibition of growth at 10 µM is 36.4% in test [19]; 40.5% in test [20]; less than 20% in test [21]; 24.3% in [22]; 29.6% in [23].

Take `O=c1c2cccc3c(N4CCOCC4)ccc(c32)c2nc3ccccc3n12`: the inhibition of growth at 10 µM in test [1] is less than 20%; in test [2], less than 20%; in [3] it was 20.9%; in test [4] it was 28.2%; in [5], 61.7%; in [6], less than 20%. In addition, the inhibition of growth at 10 µM in [7], in [8], in test [9], in test [10], in [11] and in test [12] was less than 20% throughout. Besides, the inhibition of growth at 10 µM in test [13] was less than 20%; in [14], 61.9%; in [15], less than 20%; in test [16] it was less than 20%; in test [17], less than 20%; in test [18] it was less than 20%. For the same compound, the inhibition of growth at 10 µM in [19] was less than 20%; in test [20], less than 20%; in [21], 21.9%; in [22] it was less than 20%; in test [23], 26.8%.
